Like-named read-outs stand apart in the source and are kept apart here.
Assays:
NTPDase8 = biological target: T1, NTPDase8 (Homo sapiens, UniProt Q5MY95); assay: Malachite green assay, NTPDase8 in COS-7 cell membranes; assay type: biochemical
T1 sequence (Q5MY95 1-495): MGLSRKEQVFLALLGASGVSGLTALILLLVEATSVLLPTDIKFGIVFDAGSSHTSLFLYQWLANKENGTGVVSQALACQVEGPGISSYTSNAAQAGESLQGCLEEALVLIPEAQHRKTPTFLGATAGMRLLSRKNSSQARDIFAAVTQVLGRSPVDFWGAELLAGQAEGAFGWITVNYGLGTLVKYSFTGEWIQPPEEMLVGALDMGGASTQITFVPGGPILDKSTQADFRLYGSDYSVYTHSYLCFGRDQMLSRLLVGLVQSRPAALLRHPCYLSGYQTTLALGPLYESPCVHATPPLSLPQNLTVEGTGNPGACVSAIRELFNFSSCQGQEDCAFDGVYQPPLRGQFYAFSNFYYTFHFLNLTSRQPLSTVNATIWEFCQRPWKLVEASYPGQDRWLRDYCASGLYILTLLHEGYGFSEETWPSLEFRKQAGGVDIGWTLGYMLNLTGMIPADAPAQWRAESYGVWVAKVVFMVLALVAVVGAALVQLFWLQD
Outline: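 Human NTPDase2, -3 or -8 was expressed in COS-7 membranes (ca. 100 ng protein, adjusted for 10–20% substrate conversion). Enzyme was preincubated 5 min at 37°C with test compound (50 µM single point, or 0.1–300 µM for curves). It was then incubated 15 min at 37°C with 100 µM ATP in HEPES/CaCl2/MgCl2, pH 7.4, ≤2% DMSO. Malachite green absorbance at 600 nm was corrected by a denatured-enzyme blank; n=3.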

NPP4 = biological target: T2, NPP4 (Homo sapiens, UniProt Q9Y6X5); assay: NPP4 assay; assay type: biochemical
T2 sequence (Q9Y6X5 16-407 limits assumed): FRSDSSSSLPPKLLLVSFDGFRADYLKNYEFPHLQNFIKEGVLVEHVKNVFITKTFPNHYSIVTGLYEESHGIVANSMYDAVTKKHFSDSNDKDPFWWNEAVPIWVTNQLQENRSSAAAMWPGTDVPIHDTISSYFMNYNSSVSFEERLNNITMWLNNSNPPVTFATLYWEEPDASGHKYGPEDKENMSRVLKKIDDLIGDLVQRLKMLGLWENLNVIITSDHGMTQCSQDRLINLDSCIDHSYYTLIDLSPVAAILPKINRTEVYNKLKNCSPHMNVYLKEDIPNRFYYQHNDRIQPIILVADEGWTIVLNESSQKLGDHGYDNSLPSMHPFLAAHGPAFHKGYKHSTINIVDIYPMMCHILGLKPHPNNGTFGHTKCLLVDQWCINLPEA
Outline: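 Purified soluble NPP4 (1200 ng, Sf9-expressed) was incubated with 50 µM test compound, 2% DMSO and 300 µM diadenosine tetraphosphate. Buffer: 10 mM HEPES, 2 mM CaCl2, 1 mM MgCl2, pH 8.0; 90 min at 37°C with shaking. The reaction was heat-stopped (90°C, 5 min) and chilled on ice. Product ATP was quantified by capillary electrophoresis.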

human PBMCs = assay: HPLC assay of ATPase activity; assay type: cell-based; details: ceritinib 50 µM and higher; 1 µM eATP
Outline: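 PBMCs were isolated from buffy coats by density gradient. Cells (2×10^5) were pretreated with test compound (1, 10, 50, 100 µM) for 15 min at 37°C, then given 1 µM eATP (ATPase) or eAMP (AMPase) for 30 min at 37°C. Cells were removed and supernatants 10 kDa-filtered. Etheno-nucleotides were quantified by reversed-phase C8 HPLC (phosphate pH 6.0/methanol gradient; fluorescence 230/410 nm) against standards; singlets, n=2–3.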

ALK = details: ref 59 60; cited from earlier work
human CD39 [1] = biological target: T3, human CD39 (Homo sapiens, UniProt P49961); assay: CE-UV; assay type: biochemical
T3 sequence (P49961 1-510): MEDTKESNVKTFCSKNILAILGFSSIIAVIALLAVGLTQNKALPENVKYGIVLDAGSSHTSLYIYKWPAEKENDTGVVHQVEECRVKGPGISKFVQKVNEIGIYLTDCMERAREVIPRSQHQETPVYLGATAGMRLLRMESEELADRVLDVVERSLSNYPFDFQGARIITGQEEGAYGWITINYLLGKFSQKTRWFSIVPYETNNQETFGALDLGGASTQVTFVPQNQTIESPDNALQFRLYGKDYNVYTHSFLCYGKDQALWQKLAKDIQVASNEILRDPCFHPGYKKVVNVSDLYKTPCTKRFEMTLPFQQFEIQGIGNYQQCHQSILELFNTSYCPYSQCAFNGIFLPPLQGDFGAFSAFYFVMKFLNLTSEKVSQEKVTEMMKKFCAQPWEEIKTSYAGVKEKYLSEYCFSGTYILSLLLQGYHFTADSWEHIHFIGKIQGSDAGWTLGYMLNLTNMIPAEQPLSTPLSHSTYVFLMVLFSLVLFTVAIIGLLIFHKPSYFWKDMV
Outline: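 Recombinant human CD39 (COS-7 membranes) was incubated with test compound (0.1–300 µM) and 100 µM ATP. Buffer: 10 mM HEPES, 2 mM CaCl2, 1 mM MgCl2, pH 7.4; 30 min at 37°C. Reactions were stopped by heating 10 min at 90°C. ATP, ADP and AMP were separated by capillary electrophoresis with UV detection.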

[2] = system: melanoma (Ma-Mel-65) cell membrane preparations; assay: Malachite green assay, ATP hydrolysis by melanoma cell membrane preparations; assay type: biochemical, human; details: increasing concentrations of ceritinib, 50 µM ATP
Outline: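 Crude membranes came from ~90% confluent MDA-MB-231 or Ma-Mel-65 cells. Cells were homogenised in Tris/EDTA/saccharose/PMSF buffer, pH 7.4, and centrifuged at 1000 g, then 48,000 g for 1 h at 4°C. Pellets were washed and stored at −80°C in 50 mM Tris-HCl, pH 7.4. ATP hydrolysis (50 µM ATP, HEPES/Ca/Mg pH 7.4) was run with increasing test compound concentrations for 15 min at 37°C. Phosphate was read by malachite green (600 nm); triplicates, n=3.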

[3] = patients, peroral; cited from earlier work
human CD39 [4] = biological target: T3, human CD39; assay: Inhibition type experiments, malachite green assay on recombinant human CD39; assay type: biochemical
[5] = cited from earlier work

## Cc1cc(Nc2ncc(Cl)c(Nc3ccccc3S(=O)(=O)C(C)C)n2)c(OC(C)C)cc1C1CCNCC1 [ceritinib, Ceritinib]
NTPDase8
  IC50: 20.3 ± 1.5 µM
NPP4
  IC50: > 50 µM
NPP4; read-out: % inhibition at 50 µM
  inhibition at 50 µM: 15%
Human PBMCs
  formation of eAMP from eATP by PBMCs: completely blocked
ALK
  IC50 value against ALK: subnanomolar range
Human CD39 [1]
  IC50: 13.7 ± 0.6 µM
[2]
  ATPase activity of cancer cell membranes: decreased significantly
[3]
  maximum plasma levels: up to 1.4 µM
Human CD39 [4]
  Ki: 11 µM
Human CD39 [4]; Km unchanged, Vmax decreased, Hanes-Woolf plot
  inhibition type: non-competitive, allosteric
[5]; brain tumor patients, after the 10th applied dose, steady state
  average concentration in tumor tissue: 36 µM
[5]; brain tumor patients, after the 10th applied dose
  range of concentration in tumor tissue: 2 to 139 µM
[5]; brain tumors, steady-state conditions
  average concentration in tumor tissue: 36 nmol/g
[5]
  concentration in tumor tissues in some patients: above 100 µM

Source: publication PMC9394215 (Journal for Immunotherapy of Cancer, 2022)
